# Marks after values point to notes of the source that are not given here.
# Legend:
# [1] = system: U87 cells; experiment: Flow cytometric cell cycle analysis; format: cell-based, human; settings: 24 h
# [2] = system: U87 cells; experiment: Annexin V apoptosis by flow cytometry; format: cell-based, human; settings: 24 h
# Summary of the method: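 U87 cells in 12-well plates, cultured overnight, then exposed 24 h to test compound (6.3 μM), an EGFR inhibitor (13.3 μM) or both. Floating and attached cells were pooled and stained with Annexin V-FITC (10 μg/ml) in HEPES-buffered saline (pH 7.4) with Ca2+ and Mg2+. Flow cytometry at 5000 events/sample. Reported as mean ± S.D. of three experiments.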
# [3] = system: panel of 11 glioma models including a patient-derived model [GBM10]; experiment: SRB cytotoxicity assay, panel of glioma models; format: cell-based, human; settings: compared with U87 cells; Fig. S1
# [4] = system: Akt; experiment: Biochemical kinase screen
# [5] = biological target: VEGFR3 (Homo sapiens, UniProt P35916); experiment: Biochemical kinase screen
# [6] = system: phosphorylated Akt, CREB, JNK pan, Erk, p38γ; experiment: Human phospho-MAPK array in U87 cells; format: cell-based; settings: 6.3 μM, 1 h
# Summary of the method: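 U87 cells on 10 cm plates were exposed to 6.3 μM test compound for 1 h, rinsed in cold PBS and lysed at 1 × 10^7 cells/ml, rocking 30 min at 4°C. 200 μg of supernatant protein was mixed with detection antibody cocktail for 1 h at room temperature. The mixture was applied to array membranes overnight at 4°C, then streptavidin-HRP for 30 min. Chemiluminescent spots were recorded on X-ray film.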
# [7] = system: p-Akt; experiment: p-Akt in U87 cells by western blot / MSD assay; format: cell-based, human; settings: 6.3 μM
# Summary of the method: (§1)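 U87 cells received increasing test compound concentrations for 1 h, or 6.3 μM over a time course. Phospho- and total Akt/Erk were measured by western blot or MSD multispot immunoassay, loading 20 μg (Akt) or 5 μg (Erk) lysate in duplicate. Plates were incubated overnight at 4°C, then detection antibody for 2 h at room temperature. Signals were background-corrected; phospho/total percentage expressed relative to control.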
# [8] = system: p-Erk; experiment: p-Erk in U87 cells by western blot / MSD assay; format: cell-based, human
# Summary of the method: as §1
# [9] = system: P70S6K phosphorylation; experiment: Western blot of phosphorylated P70S6K in U87 cells; format: cell-based, human; settings: 6.3 μM, 1 h, mean ± S.D.
# Summary of the method: (§2)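 U87 cells in DMEM with 10% FBS at 37°C, 5% CO2, grown on 10 cm plates and exposed to test compound for 1 h. Lysed on ice in buffer containing PMSF, phosphatase and protease inhibitors; 20 μg protein run on SDS-PAGE and blotted to PVDF. Detected with IRDye/Alexa 680 secondaries and quantified by Odyssey imaging against total protein and β-actin, relative to control. Blots repeated at least three times.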
# [10] = system: 40S ribosomal protein S6 [rpS6] phosphorylation; experiment: Western blot of phosphorylated rpS6 in U87 cells; format: cell-based, human; settings: 6.3 μM, 1 h, mean ± S.D.
# Summary of the method: as §2
# [11] = system: Rb S780 phosphorylation; experiment: Western blot of phosphorylated Rb S780 in U87 cells; format: cell-based, human; settings: 6.3 μM, 1 h, mean ± S.D.
# Summary of the method: as §2
# [12] = system: p-mTOR [S2481 and 2448]; experiment: Immunoblot of p-mTOR in U87 cells; format: cell-based, human; settings: 6.3 μM ON123300 alone or with 13.3 μM GFN, 1 h
# Summary of the method: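 U87 cells were treated 1 h with 6.3 μM test compound, 13.3 μM EGFR inhibitor or both. Lysis buffer held PMSF plus phosphatase and protease inhibitors; lysates were sonicated and spun at 21,000 × g. 20 μg protein per lane went on SDS-PAGE and PVDF, blocked in 5% milk. Primary antibody was 1 h at room temperature or overnight at 4°C. Bands quantified densitometrically as percentages; mean ± S.D. of three experiments.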
# [13] = system: p-C-Raf S259; experiment: Western blot of p-C-Raf S259 in U87 or U87PTEN cells; format: cell-based, human; settings: 6.3 μM, 1 h
# Summary of the method: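 U87 or PTEN-expressing U87 cells in 6-well plates were pretreated 1 h with vehicle, 50 μM LY294002 or 1 μM wortmannin. Test compound was then added at 6.3 μM for 1 h. Lysates (20 μg protein) were resolved by SDS-PAGE, transferred to PVDF, blocked in 5% milk and immunoblotted.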
# [14] = system: p-Akt; experiment: p-Akt in GBM39 cells; format: cell-based; settings: Homo sapiens, GBM39, read-out: nadir p-Akt inhibition relative to the control
# [15] = system: p-Erk; experiment: p-Erk in GBM39 cells; format: cell-based, human; settings: 4μM
# [16] = In vivo pharmacokinetics in mice bearing intracerebral U87 tumors; set-up: species or system mouse; settings: for AUC / Kp / Tmax / clearance / Vd / half-life: NIH Swiss nude, mouse, iv; for Kp: Pbt (brain tumor partition coefficient, AUCbt/AUCp); for clearance: CL; for Vd: Vss; for half-life: t½; for peak concentration in brain: at 5 min
# Summary of the method: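 Same intracerebral U87 nude-mouse model, single IV tail-vein bolus of 5 or 25 mg/kg. Plasma, normal brain and tumour were taken from 3–4 mice per time point (5 min–10 h). Tissues were saline-rinsed and homogenised 20% w/w in water. Samples (10 μl) were protein-precipitated with 40 μl cold acetonitrile and quantified by ESI LC/MS/MS. Noncompartmental analysis; AUC to last observable concentration by linear-log interpolation.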
# [17] = system: p-Akt in intracerebral U87 brain tumors; experiment: In vivo pharmacodynamics: p-Akt in brain tumor; set-up: species or system mouse; settings: for p-Akt nadir, of control: within 30 min
# Summary of the method: (§3)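 NIH Swiss nude mice carried U87 cells (10^6 in 10 μl PBS) implanted stereotactically into the caudate putamen. Test compound was given as an IV tail-vein bolus of 5 or 25 mg/kg, or 25 mg/kg 1 h after oral EGFR inhibitor (200 mg/kg). Tumours were collected from 5 min to 10 h (17 h with co-dosing) and lysed at 20 μl buffer/mg. Phospho/total Akt and Erk were measured by MSD as percent of control, at least three mice per time point. ABEC was reported in %-h.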
# [18] = system: p-Erk in intracerebral U87 brain tumors; experiment: In vivo pharmacodynamics: p-Erk in brain tumor; set-up: species or system mouse
# Summary of the method: as §3
# [19] = system: ABC transporters; settings: based on previous studies; cited from earlier work
# [20] = system: p-Akt, phosphorylation of its downstream proteins and p-Erk; experiment: Western blot of p-Akt, its downstream proteins and p-Erk in U87 cells; format: cell-based, human; settings: 70 μM ON1231120 or 10 μM ON1231320, 1 h
# Summary of the method: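 U87 cells on 10 cm plates, 1 h exposure to test compound. Lysates were prepared in buffer with PMSF and phosphatase/protease inhibitors, sonicated, held 30 min on ice and cleared at 21,000 × g for 10 min at 4°C. Blotting used 20 μg protein on SDS-PAGE and PVDF, blocked in 5% nonfat milk. Primary antibodies 1 h at room temperature or overnight at 4°C.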
# [21] = plasma, 5 mg/kg, ON123300 5 mg/kg IV
# [22] = plasma, 25 mg/kg, ON123300 25 mg/kg IV
# Sequence of VEGFR3 (P35916 25-1363): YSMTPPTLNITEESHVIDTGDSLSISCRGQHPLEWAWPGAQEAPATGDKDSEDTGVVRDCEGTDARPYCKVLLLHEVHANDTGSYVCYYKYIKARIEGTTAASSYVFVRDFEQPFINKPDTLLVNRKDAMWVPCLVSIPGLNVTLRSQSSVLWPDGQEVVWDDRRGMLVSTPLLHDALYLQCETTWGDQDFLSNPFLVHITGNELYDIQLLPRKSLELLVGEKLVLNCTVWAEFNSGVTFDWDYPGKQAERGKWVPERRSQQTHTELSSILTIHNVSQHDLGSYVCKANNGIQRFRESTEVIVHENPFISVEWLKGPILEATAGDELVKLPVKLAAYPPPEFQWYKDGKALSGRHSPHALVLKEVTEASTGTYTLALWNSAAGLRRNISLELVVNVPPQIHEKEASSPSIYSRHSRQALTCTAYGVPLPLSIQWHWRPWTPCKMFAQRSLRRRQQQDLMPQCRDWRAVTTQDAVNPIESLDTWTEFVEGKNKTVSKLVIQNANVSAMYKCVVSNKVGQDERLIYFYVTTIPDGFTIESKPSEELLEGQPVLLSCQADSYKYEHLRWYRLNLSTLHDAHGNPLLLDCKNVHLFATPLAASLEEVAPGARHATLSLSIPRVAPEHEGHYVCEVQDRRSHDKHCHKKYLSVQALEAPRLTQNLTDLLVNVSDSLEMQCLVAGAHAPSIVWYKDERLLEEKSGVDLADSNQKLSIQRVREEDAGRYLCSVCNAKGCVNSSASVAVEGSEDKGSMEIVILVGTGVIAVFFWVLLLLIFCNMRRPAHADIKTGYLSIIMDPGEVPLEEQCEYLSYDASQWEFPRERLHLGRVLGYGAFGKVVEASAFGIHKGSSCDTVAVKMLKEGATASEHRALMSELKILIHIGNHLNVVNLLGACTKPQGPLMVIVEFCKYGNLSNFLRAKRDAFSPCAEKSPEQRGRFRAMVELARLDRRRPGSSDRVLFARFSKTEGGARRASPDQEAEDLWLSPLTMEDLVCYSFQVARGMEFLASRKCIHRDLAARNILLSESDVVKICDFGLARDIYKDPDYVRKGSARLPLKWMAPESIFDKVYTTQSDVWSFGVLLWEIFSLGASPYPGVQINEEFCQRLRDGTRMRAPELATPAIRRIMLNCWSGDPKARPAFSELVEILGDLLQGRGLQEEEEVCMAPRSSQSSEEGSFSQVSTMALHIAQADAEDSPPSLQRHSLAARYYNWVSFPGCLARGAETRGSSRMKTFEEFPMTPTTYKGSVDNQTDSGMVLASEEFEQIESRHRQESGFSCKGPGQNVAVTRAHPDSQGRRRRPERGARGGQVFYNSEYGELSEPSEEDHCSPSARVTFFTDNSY
smiles,measurement,setting,value
"COc1cc2ncnc(Nc3ccc(F)c(Cl)c3)c2cc1OCCCN1CCOCC1 [GFN, gefitinib, reference compound]",percentage of cells in the G1 phase,"[1]; 13.3 μM GFN, control 66 ± 0.9%",80.9 ± 2.5%
same,apoptotic cell death (Annexin V staining),[2],did not cause apoptotic cell death
CN1CCN(c2ccc(Nc3ncc4cc(C#N)c(=O)n(C5CCCC5)c4n3)cc2)CC1 [ON123300],inhibition of cell proliferation in a panel of 11 glioma models,[3],quite comparable to that observed to U87 cells
same,direct inhibition of Akt,[4],did not directly inhibit
same,inhibitory action against VEGFR3,[5],appreciable inhibitory action
same,p-Erk and p38γ levels,[6],increased
same,"phosphorylated Akt, CREB and JNK pan expression levels",[6],decreased
same,time of p-Akt nadir,[7],30 min
same,phosphorylation of Akt relative to control,"[7]; 1 h, western blot, mean ± S.D.",40.1% ± 5.7
same,p-Erk relative to control,"[8]; 6.3 μM, 1 h, western blot, mean ± S.D.",120 % ± 6.9
same,p-Erk elevation relative to pre-treatment,"[8]; 6.3 μM, over 6 h",about 2 fold
same,concentration giving 100% increase in p-Erk compared to vehicle,"[8]; 1 h, western blot and MSD",about 7 μM
same,phosphorylation of P70S6K relative to control,[9],31.8 %± 2.1
same,phosphorylation of rpS6 relative to control,[10],60.5% ± 1.0
same,phosphorylation of Rb S780 relative to control,[11],54.5% ± 6.3
same,expression of p-mTOR S2448,[12],86% ± 3.1
same,expression of p-mTOR S2481,[12],102% ± 5.2
same,p-C-Raf S259 expression,[13],partially decreased
same,inhibition at 4 µM,[14],55%
same,peak p-Erk activation relative to the control,[15],174%
same,increase in the percentage of cells in the G2/M phase vs control,[1],~2.5 fold
same,percentage of cells in the G2/M phase,"[1]; 6.3 μM ON123300 alone or with 13.3 μM GFN, control 10.4 ± 0.6%",38.2 ± 01.4%
same,apoptotic cell death (Annexin V staining),[2],induced cell death by apoptosis in a dose-dependent manner
same,AUC,"[16]; brain tumor, 5 mg/kg, AUCbt, ON123300 5 mg/kg IV",6890 ng·h/mL
same,Kp,"[16]; brain tumor, 5 mg/kg, ON123300 5 mg/kg IV",5.7
same,AUC,"[16]; brain tumor, 25 mg/kg, AUCbt, brain tumor, ON123300 25 mg/kg IV 1 h after oral 200 mg/kg GFN",49400 ng·h/mL
same,AUC,"[16]; brain tumor, 25 mg/kg, AUCbt, ON123300 25 mg/kg IV",63200 ng·h/mL
same,Kp,"[16]; brain tumor, 25 mg/kg, ON123300 25 mg/kg IV",15
same,Tmax,"[16]; brain tumor, 25 mg/kg, Tmax brain tumor, ON123300 25 mg/kg IV",1 h
same,AUC,"[16]; brain, 5 mg/kg, AUCb, ON123300 5 mg/kg IV",3120 ng·h/mL
same,AUC,"[16]; brain, 25 mg/kg, AUCb, ON123300 25 mg/kg IV",11700 ng·h/mL
same,Tmax,"[16]; brain, 25 mg/kg, Tmax brain, ON123300 25 mg/kg IV",0.083 h
same,AUC,"[16]; plasma, 5 mg/kg, AUCp, ON123300 5 mg/kg IV",1210 ng·h/mL
same,clearance,[16]; [21],69.1 mL/min/kg
same,Vd,"[16]; plasma, 5 mg/kg, plasma, ON123300 5 mg/kg IV",3.6 L/kg
same,half-life,[16]; [21],1.5 h
same,AUC,"[16]; plasma, 25 mg/kg, AUCp, ON123300 25 mg/kg IV",4220 ng·h/mL
same,clearance,[16]; [22],98.7 mL/min/kg
same,Vd,"[16]; plasma, 25 mg/kg, plasma, ON123300 25 mg/kg IV",10.2 L/kg
same,half-life,[16]; [22],1.5 h
same,reduction in the total clearance of ON123300 in the presence of GFN,"[16]; ON123300 25 mg/kg IV, oral 200 mg/kg GFN",33%
same,Cmax brain tumor,"[16]; brain tumor, ON123300 5 mg/kg IV",6493 ng/mL
same,Cmax brain tumor,"[16]; brain tumor, ON123300 25 mg/kg IV",27250 ng/mL
same,Cmax brain tumor,"[16]; brain tumor, ON123300 25 mg/kg IV 1 h after oral 200 mg/kg GFN",20900 ng/mL
same,peak concentration in brain,"[16]; brain, ON123300 5 mg/kg IV",5735 ng/g
same,peak concentration in brain,"[16]; brain, ON123300 25 mg/kg IV",12432 ng/g
same,Cmax brain,"[16]; brain, ON123300 25 mg/kg IV",12432.5 ng/mL
same,Cmax brain,"[16]; brain, ON123300 25 mg/kg IV 1 h after oral 200 mg/kg GFN",16300 ng/mL
same,increase in AUCp from 5 mg/kg to 25 mg/kg,"[16]; plasma, IV",3.5 fold
same,change in p-Akt ABEC from 5 mg/kg to 25 mg/kg,[17]; IV,5 fold
same,ABEC p-Akt,[17]; ON123300 5 mg/kg IV,63.2 %_h
same,"p-Akt nadir, of control",[17]; ON123300 5 mg/kg IV,73%
same,ABEC p-Akt,[17]; ON123300 25 mg/kg IV,304.9 %_h
same,ABEC p-Akt,[17]; ON123300 25 mg/kg IV 1 h after oral 200 mg/kg GFN,765.0 %_h
same,ABEC p-Akt,[17]; ON123300 25 mg/kg IV plus oral 200 mg/kg GFN,765 %-h
same,p-Akt nadir,"[17]; ON123300 25 mg/kg IV plus oral 200 mg/kg GFN, at 4 h after the ON123300 dose",about 30%
same,p-Akt level at 10 h,"[17]; ON123300 25 mg/kg IV, 10 h",~60%
same,"p-Akt nadir, of control",[17]; ON123300 25 mg/kg IV,60%
same,p-Erk spike at 5 min,"[18]; ON123300 5 mg/kg IV, 5 min",159%
same,p-Erk maximum relative to baseline,[18]; ON123300 25 mg/kg IV,161%
same,"p-Erk, of control, at 17 h","[18]; ON123300 25 mg/kg IV plus oral 200 mg/kg GFN, 17 h following the ON123300 dose",80%
same,p-Erk peak activation,"[18]; ON123300 25 mg/kg IV plus oral 200 mg/kg GFN, at 5 min",120%
same,ABEC p-Erk,"[18]; ON123300 25 mg/kg IV plus oral 200 mg/kg GFN, below the baseline",273.9 %-h
same,ABEC p-Erk,"[18]; ON123300 25 mg/kg IV, ABEC above the baseline",144.1^# %_h
same,ABEC p-Erk,"[18]; ON123300 25 mg/kg IV, above the baseline",144 %-h
same,substrate for the ABC transporters,[19],unlikely to be a substrate
Cn1c(=O)c(S(=O)(=O)c2ccc(F)cc2F)cc2cnc(Nc3ccc4[nH]ccc4c3)nc21 [ON1231320],"effects on p-Akt, its downstream proteins and p-Erk",[20],negligible effects

# Reference: article PMC4013241 (Molecular cancer therapeutics, 2014)
